Test results published in ChEMBL document CHEMBL1138687, “Pharmacological exploitation of the alpha1-adrenoreceptor antagonist doxazosin to develop a novel class of antitumor agents that block intracellular protein kinase B/Akt activation” (J Med Chem, 2004).

system: PC-3; assay: Inhibition of prostate cancer (PC-3) cell proliferation; type: functional, cell-based; settings: Homo sapiens
How it was run: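 PC-3 cells, 8000/well, grown in RPMI 1640 with 10% FBS at 37 °C, 5% CO2. Exposed to the test agent in 10% FBS-supplemented RPMI 1640 for 48 h in six replicates. MTT at 0.5 mg/mL then added for 2 h at 37 °C, reduced dye dissolved in DMSO, absorbance read at 570 nm. IC50 taken from cell viability.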

Row | SMILES | IC50
1 | COc1cc2nc(N3CCN(S(=O)(=O)c4ccccc4[N+](=O)[O-])CC3)nc(N)c2cc1OC | 35 µM
2 | COc1cc2nc(N3CCN(C(=O)c4cccc5ccccc45)CC3)nc(N)c2cc1OC | 59 µM
3 | COc1cc2nc(N3CCN(S(=O)(=O)c4ccc(-c5cc6ccccc6c6ccccc56)cc4)CC3)nc(N)c2cc1OC | 5.2 µM
4 | COc1cc2nc(N3CCN(C(=O)c4ccc(C(F)(F)F)cc4)CC3)nc(N)c2cc1OC | > 100 µM
5 | COc1cc2nc(N3CCN(S(=O)(=O)c4cccc5c(N(C)C)cccc45)CC3)nc(N)c2cc1OC | 29 µM
6 | COc1cc2nc(N3CCN(C(=O)OCc4ccccc4)CC3)nc(N)c2cc1OC | 63 µM
7 | COc1cc2nc(N3CCN(C(=O)c4ccc([N+](=O)[O-])cc4)CC3)nc(N)c2cc1OC | 75 µM
8 | C=CCOc1cc2nc(N3CCN(S(=O)(=O)c4ccc(-c5ccccc5)cc4)CC3)nc(N)c2cc1OCC=C | 3.3 µM
9 | COc1cc2nc(N3CCN(S(=O)(=O)c4ccc(C(C)(C)C)cc4)CC3)nc(N)c2cc1OC | 4.1 µM
10 | COc1cc2nc(N3CCN(S(=O)(=O)c4ccc5ccccc5c4)CC3)nc(N)c2cc1OC | 15 µM
11 | COc1cc2nc(N3CCN(C(=O)c4ccc(C#N)cc4)CC3)nc(N)c2cc1OC | 68 µM
12 | COc1cc2nc(N3CCN(S(=O)(=O)c4cccc([N+](=O)[O-])c4)CC3)nc(N)c2cc1OC | 32 µM
13 | COc1cc2nc(N3CCN(S(=O)(=O)c4ccc(S(C)(=O)=O)cc4)CC3)nc(N)c2cc1OC | 17 µM
14 | CCCCc1ccc(-c2ccc(S(=O)(=O)N3CCN(c4nc(N)c5cc(OC)c(OC)cc5n4)CC3)cc2)cc1 | 3.4 µM
15 | CC(C)Oc1cc2nc(N3CCN(S(=O)(=O)c4ccc(-c5ccccc5)cc4)CC3)nc(N)c2cc1OC(C)C | 24 µM
16 | COc1cc2nc(N3CCN(S(=O)(=O)c4ccc(-c5ccccc5)cc4)CC3)nc(N)c2cc1OC | 4.2 µM
17 | COc1ccc(C(=O)N2CCN(c3nc(N)c4cc(OC)c(OC)cc4n3)CC2)cc1OC | 71 µM
18 | COc1cc2nc(N3CCN(S(=O)(=O)c4ccc(Br)cc4)CC3)nc(N)c2cc1OC | 20 µM
19 | CCCCOc1cc2nc(N3CCN(S(=O)(=O)c4ccc(-c5ccccc5)cc4)CC3)nc(N)c2cc1OCCCC | 3.5 µM
20 | COc1cc2nc(N3CCN(C(=O)c4cccc(C#N)c4)CC3)nc(N)c2cc1OC | 82 µM
21 | COc1cc2nc(N3CCN(S(=O)(=O)c4cc(C(=O)O)c(Cl)cc4Cl)CC3)nc(N)c2cc1OC | 52 µM
22 | COc1cc2nc(N3CCN(S(=O)(=O)c4ccc(C(F)(F)F)cc4)CC3)nc(N)c2cc1OC | 27 µM
23 | COc1cc2nc(N3CCN(C(=O)c4ccc(N)cc4)CC3)nc(N)c2cc1OC | > 100 µM
24 | COc1cc2nc(N3CCN(S(=O)(=O)c4c(C(C)C)cc(C(C)C)cc4C(C)C)CC3)nc(N)c2cc1OC | 24 µM
25 | COc1cc2nc(N3CCN(S(=O)(=O)c4ccc(C)cc4)CC3)nc(N)c2cc1OC | 30 µM
26 | COc1ccc(S(=O)(=O)N2CCN(c3nc(N)c4cc(OC)c(OC)cc4n3)CC2)cc1 | 39 µM
27 | COc1cc2nc(N3CCN(S(=O)(=O)c4ccc([N+](=O)[O-])cc4)CC3)nc(N)c2cc1OC | 36 µM
28 | COc1cc2nc(N3CCN(S(=O)(=O)c4ccc(-c5ccc(C(F)(F)F)cc5)cc4)CC3)nc(N)c2cc1OC | 3.3 µM
29 | COc1cc2nc(N3CCN(S(=O)(=O)c4ccc(-c5ccc(S(C)(=O)=O)cc5)cc4)CC3)nc(N)c2cc1OC | 7.2 µM
30 | COc1cc2nc(N3CCN(S(=O)(=O)c4ccc(N)cc4N)CC3)nc(N)c2cc1OC | 67 µM

Further lines, results first:

Row | IC50 | SMILES
31 | 14 µM | COc1cc2nc(N3CCN(S(=O)(=O)c4cccc5ccccc45)CC3)nc(N)c2cc1OC
32 | 23 µM | COc1cc2nc(N3CCN(S(=O)(=O)c4ccc(Cl)cc4)CC3)nc(N)c2cc1OC
33 | 60 µM | COc1cc2nc(N3CCN(S(=O)(=O)c4cc(Cl)ccc4Cl)CC3)nc(N)c2cc1OC
34 | 2.5 µM | CCCOc1cc2nc(N3CCN(S(=O)(=O)c4ccc(-c5ccccc5)cc4)CC3)nc(N)c2cc1OCCC
35 | 45 µM | COc1cc2nc(N3CCN(C(=O)C4COc5ccccc5O4)CC3)nc(N)c2cc1OC (stereo not given) [DOXAZOSIN]
36 | 15 µM | COc1cc2nc(N3CCN(S(=O)(=O)c4ccc(I)cc4)CC3)nc(N)c2cc1OC
37 | 10 µM | COc1cc2nc(N3CCN(S(=O)(=O)c4ccc(-c5ccc(C(C)(C)C)cc5)cc4)CC3)nc(N)c2cc1OC
38 | 47 µM | COc1cc2nc(N3CCN(C(=O)c4ccc(C(C)(C)C)cc4)CC3)nc(N)c2cc1OC
39 | 25 µM | COc1cc2nc(N3CCN(S(=O)(=O)c4ccc(OC(F)(F)F)cc4)CC3)nc(N)c2cc1OC
40 | 56 µM | COc1cc2nc(N3CCN(S(=O)(=O)c4cc(F)c(Cl)c(C(=O)O)c4)CC3)nc(N)c2cc1OC
41 | 53 µM | COc1cc2nc(N3CCN(S(=O)(=O)c4cccc(C(=O)O)c4)CC3)nc(N)c2cc1OC
42 | 25 µM | COc1cc2nc(N3CCN(S(=O)(=O)c4ccc(Cl)s4)CC3)nc(N)c2cc1OC
43 | 3.4 µM | COc1cc2nc(N3CCN(S(=O)(=O)c4ccc(-c5ccc(C)cc5)cc4)CC3)nc(N)c2cc1OC
44 | 53 µM | COc1cc2nc(N3CCN(S(=O)(=O)c4ccc(C(=O)O)cc4)CC3)nc(N)c2cc1OC
45 | 60 µM | COc1cc2nc(N3CCN(C(=O)c4ccc(Cl)cc4)CC3)nc(N)c2cc1OC
